Assay results as given in PubChem BioAssay AID463111 (Johns Hopkins Ion Channel Center, 2010).
The campaign covered roughly 310,000 compounds. About 2,800 (0.9%) were called active.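 How the source made its calls: active means B-score of the integrated calcium signal more than 4 SD below the library mean, with starting fluorescence not abnormally high; inactive means the rest.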 The entries come from a sample that favours actives as a whole.

Test: RGS4 potentiators or activators, primary screen, cell-based, HEK293 M3R inducible RGS4, calcium flux (AID 463111);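 on B-score: negative B-score means reduced calcium response which marks RGS4 activation or potentiation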
Details: HEK293 M3R/inducible RGS4, carbachol calcium flux Fluo4, at 10 µM; stronger effect = lower value
In short: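 Assay system: HEK293 FlpIn-TREx cells, stable M3R, doxycycline-inducible RGS4 / Probe or stimulus: carbachol, ECmax concentration / Times: overnight RGS4 induction, 30 min dye load 37 °C, 20 min compound RT / Signal: kinetic calcium fluorescence imaging with Fluo4-AM dye, 2 µM / Measure: Agonist-evoked peak-minus-minimum fluorescence over baseline, integrated ratio, B score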

SMILES	B-score
COC(=O)c1cc2nc(-c3ccccc3)cc(C(F)(F)F)n2n1	inactive
CN(C)C(CNC(=O)c1ccc(S(=O)(=O)NCc2ccco2)cc1)c1ccccc1 (stereo unspecified)	inactive
C=CS(=O)c1sc(Cl)c(N2CCOCC2)c1[N+](=O)[O-] (stereo unspecified)	inactive
CCCOc1ccc(Cn2ccnc2)cc1[N+](=O)[O-]	inactive
COc1ccc(C2c3ccc(O)cc3Oc3ncn(CCCO)c(=N)c32)cc1OC (stereo unspecified)	inactive
CCC1CCc2c(sc(NC(C)=O)c2C#N)C1 (stereo unspecified)	inactive
CC(=O)c1ccc(OCC(O)CN2CCN(S(=O)(=O)c3cccc(Br)c3)CC2)cc1 (stereo unspecified)	inactive
COC(=O)c1ccccc1NC(=O)CSc1nnnn1C	inactive
CCOC(=O)c1ccc(-n2c(CCC(=O)O)ccc2-c2ccccc2)cc1	inactive
CCOc1ccc(N(C)S(=O)(=O)c2cnc[nH]2)cc1	inactive
Oc1ccccc1N1CCN(c2ncnc3sc(-c4ccccc4)cc23)CC1	-9.36 (active)
COc1cccc(/C=N/NC(=O)c2[nH]nc3c2CCc2ccccc2-3)c1O	inactive
C[N+](C)(C)CCNC(=O)c1cc[n+](Cc2ccccc2)c(/C=N/O)c1	inactive
CCCCn1c(N)c(N(CC)C(=O)c2ccc(N(C)S(=O)(=O)c3ccc(C)cc3)cc2)c(=O)[nH]c1=O	inactive
CCOc1cc(C(=S)N2CCOCC2)ccc1OS(=O)(=O)c1ccc(Br)cc1	inactive
CCOC(=O)CNC(=O)N1c2ccccc2Sc2ccccc21	inactive
CC(C)N(Cc1ccccc1)C(=O)COC(=O)c1ccccc1SCC(=O)N1CCCC1	-8.67 (active)
CCOc1ccc2[nH]c(=O)c(CN(Cc3nnnn3CCc3ccccc3)CC3CCCO3)cc2c1 (stereo unspecified)	inactive
O=C(CCCCCn1c(=S)[nH]c2cc3c(cc2c1=O)OCO3)N1CCN(c2ccc(F)cc2)CC1	inactive
c1ccc2c(c1)CSc1sccc1C2=C1CCNCC1	-7.49 (active)
CCOc1ccc(C(CC(=O)O)NC(=O)COc2ccccc2)cc1 (stereo unspecified)	-7.76 (active)
Cc1ccccc1C(=O)NC(=S)NC1CC1	inactive
COc1cccc(CNC(=O)CCC2CCCN(Cc3ccc(OC(F)F)cc3)C2)c1 (stereo unspecified)	-12 (active)
O=C(CN1CCCCCC1)Nc1ccc(S(=O)(=O)N2CCCCC2)cc1	-8.13 (active)
O=C(NC1(C(F)(F)F)NC(=O)N(Cc2cccnc2)C1=O)c1ccccc1Cl (stereo unspecified)	inactive
CNC(=O)c1sc(NCc2ccccc2OC)nc1C	inactive

SMILES	B-score
CCOc1cc(/C=N/NC(=O)c2ccc(CSc3nncn3C)cc2)ccc1OCC(=O)N1CCOCC1	inactive
CSc1ccc(NC(=O)/C=C/C(=O)O)cc1	inactive
CC(C)CCn1c(CN(C)Cc2ccccc2)nc2c1c(=O)n(C)c(=O)n2C	inactive
CC(C)NC(=O)C(=O)NCCCOC(C)C	inactive
CC(C)Cn1c(N2CCN(C(=O)/C=C/c3ccccc3)CC2)nc2ccccc21	inactive
CC(=O)c1cccc(CN2CCC(CO)(Cc3ccccc3)CC2)c1	inactive
Cc1ccc(CN(C)Cc2cc(=O)oc3cc(C)c(Cl)cc23)cc1	inactive
Cc1cccc(C(=O)Nc2ccc(C(=O)/C=C/c3cccs3)cc2)c1	-10.5 (active)
COc1cccc(NC(=O)Cn2cnc3sc(C)c(S(=O)(=O)N4CCN(C)CC4)c3c2=O)c1	inactive
Cc1[nH]n(-c2cccc(Cl)c2)c(=O)c1/C=N/n1c(C)nc2ccccc2c1=O	inactive
COc1ccc(C(=O)NC2CCCc3c2cnn3-c2cccc(C)c2C)c(OC)n1 (stereo unspecified)	-10.2 (active)
Cc1ccccc1CNC(=O)CCC(=O)N1Cc2ccccc2Oc2ncccc21	inactive
CC1=CCC2C(=O)N(c3cccc(C(=O)NC(C)c4ccccc4)c3)C(=O)C2C1 (stereo unspecified)	inactive
CC(=O)Nc1cccc(Nc2nc(-c3cccs3)nc3ccccc23)c1	inactive
CN(C)CCOC1c2ccccc2-c2ccccc21	inactive
O=S(=O)(c1ccc(Br)cc1)N1CCC(c2nc3ccccc3[nH]2)CC1	inactive
O=C(NCc1ccccc1)C1CCCN(c2nc3ccsc3c(=O)s2)C1 (stereo unspecified)	inactive
CN(C)CCOCCOc1ccc(Cl)c2ccccc12	inactive
CCc1cccc(CC)c1NC(=O)COc1ccccc1C(=O)c1cc(C#N)c(=O)n(C2CCCCC2)c1	inactive
O=C(CSCc1ccc(Br)cc1)Nc1ccc(S(=O)(=O)N2CCCCCC2)cc1	inactive
CCCN1C2=C(C(=O)CCC2)C(c2ccc(O)c(Br)c2)C2=C1CCCC2=O	inactive
CS(=O)(=O)Nc1ccc(C(=O)N2CCCC2)cc1	inactive
Cn1nc(C(F)(F)F)c2cc(NC(=O)OCC(C)(C)C)sc21	inactive
Cc1ccc(C(=O)NCCN2CCOCC2)cc1C	inactive
COC(=O)c1cccc(N(CC(=O)NCC2CCCO2)C(=O)CCC(=O)Nc2cc(C)on2)c1 (stereo unspecified)	inactive
CCCC(=O)NC(Nc1ccccc1OC)C(Cl)(Cl)Cl (stereo unspecified)	inactive

SMILES	B-score
CCCOc1ccc(C(=O)CCC(=O)OC(C)C(=O)Nc2ccc(NC(C)=O)cc2)cc1 (stereo unspecified)	inactive
CCOC(=O)COc1ccc([N+](=O)[O-])cc1	inactive
FC(F)(F)c1cccc(NC(=S)Nc2cccc(Cl)c2)c1	inactive
CCC(C)Sc1nc2c(c(=O)[nH]c(=O)n2C)n1CC(O)COc1cccc2ccccc12 (stereo unspecified)	inactive
O=C(Nc1ccc2c(c1)OCO2)C1CC(c2c(F)cccc2Cl)=NO1 (stereo unspecified)	inactive
CCCCCN(C(=O)NC(=O)Nc1ccccc1OC)S(C)(=O)=O	inactive
Cc1cnc(C(=O)OCc2c(C)cc(C(C)(C)C)cc2C)cn1	inactive
COc1ccc(C(CC(=O)c2ccccc2)S(=O)(=O)c2ccccc2)cc1 (stereo unspecified)	inactive
CCCN1CCN(C(=O)CCCNC(=O)c2ccc(Cl)cc2)CC1	inactive
CN(/C(=N/S(=O)(=O)c1cccs1)c1ccccc1)c1ccc(O)cc1	inactive
CC(C)c1ccc2c(c1)c(SC(C)(C)C)c(CC(C)(C)C(=O)O)n2Cc1ccc(Cl)cc1	-7.99 (active)
CCCN(c1ccc(C)cc1)c1nc(=O)c2cccnc2s1	inactive
CCc1ccc(C(=O)NC(=S)Nc2ccccc2N2CCOCC2)cc1	inactive
Cn1nnnc1SCC(=O)Nc1nc2ccccc2s1	-7.23 (active)
CN(C)CCOC(=O)C(c1ccccc1)C1(O)CCCC1 (stereo unspecified)	inactive
COc1cccc(CNc2nc3nc4c(c(=O)n3[nH]2)CCC4)c1	inactive
Cc1cc(C=O)c(C)n1-c1ccc(NC2CCCCC2)c([N+](=O)[O-])c1	-7.21 (active)
O=C(Oc1ccc(-c2nnco2)cc1)c1ccc(F)c(S(=O)(=O)N2CCOCC2)c1	-7.43 (active)
CCn1ncc(CNC(=O)C2(C)CC2(Br)Br)c1C (stereo unspecified)	inactive
Cc1ccc(-n2c(-c3ccc(Cl)cc3)n[nH]c2=S)cc1	inactive
O=C(NCc1ccncc1)C(=O)NCC1OCCN1S(=O)(=O)c1ccc(Br)cc1 (stereo unspecified)	inactive
CC(C)CNC(=S)NNC(=O)c1ccccc1OC(F)F	inactive
CC(C)(C)c1ccc(/C=C/C(=O)Nc2ncccn2)cc1	inactive
Cc1cccc2sc(N(CCCN(C)C)C(=O)CCS(=O)(=O)c3ccccc3)nc12	-8.92 (active)
O=C(COC(=O)Cc1ccc(Br)cc1)Nc1c(F)c(F)c(F)c(F)c1F	inactive
Cc1cccc(NS(=O)(=O)c2ccc(C(=O)NCC(C)(C)N3CCOCC3)cc2)c1C	inactive

SMILES	B-score
COc1ccccc1C(=O)NC(=S)Nc1ccccc1N1CCCCC1	inactive
N=c1c2c3c(sc2nc2n1CCCCC2)CCCC3	-8.12 (active)
COCCCNS(=O)(=O)c1cccc(S(=O)(=O)c2cccc(S(=O)(=O)NCCCOC)c2)c1	inactive
COc1cc(/C=C/C(=O)N2c3ccccc3Sc3ccc(C(F)(F)F)cc32)cc(OC)c1OC	inactive
COc1ccc(NC(=O)c2cc3nc(-c4ccccc4)cc(C)n3n2)cc1OC	inactive
Cc1ccc(C)c(N2CCN(C(=O)CCCCn3c(=O)[nH]c4ccccc4c3=O)CC2)c1	inactive
CCS(=O)(=O)Nc1ccc(C2=NN(S(=O)(=O)c3ccc(F)cc3)C(c3ccco3)C2)cc1 (stereo unspecified)	-7.77 (active)
Cc1nn(CC(=O)Nc2ccc(C#N)cc2)c(C)c1[N+](=O)[O-]	inactive
Cc1nn(C)cc1N1C(=O)c2cccc3c(N)ccc(c23)C1=O	-8.92 (active)
FC(F)(F)C1CCCN(c2nsc3ccccc23)C1 (stereo unspecified)	inactive
COC(=O)c1ccc(CN2CCC(CO)(Cc3ccc(OC)cc3)CC2)cc1	-8.7 (active)
O=c1[nH]cccc1-c1nc2ccccc2n1Cc1ccc(Cl)cc1	inactive
Cc1nc(N2CCN(c3ccccn3)CC2)c2c(C)c(C(=O)Nc3ccc(F)c(Cl)c3)sc2n1	inactive
CCOc1ccc(NC(=O)C(C)N2C(=O)c3ccccc3C2=O)cc1 (stereo unspecified)	inactive
COc1cccc(/C=N/Nc2ncc(C(F)(F)F)cc2Cl)c1O	inactive
COc1cccc(C(=O)OCc2cc(=O)oc3c(C)c(C)ccc23)c1OC	inactive
CCOc1ccc(N(C)Cc2cc(=O)oc3ccc(OC)cc23)cc1	inactive
COc1ccc(-c2cc(C(=O)N(C)Cc3ccccc3)c3ccccc3n2)cc1	-8.16 (active)
CCCOc1ccc(C(=O)C(CCC(CNCC)C(=O)c2ccc(OCCC)cc2)CNCC)cc1 (stereo unspecified)	-8.07 (active)
Cc1cccc(C(=O)Nc2ccc(C(=O)N/N=C/c3cccc(C)n3)cc2)c1	inactive
Cc1oc(C(N)=O)cc1COc1ccc(C(N)=O)cc1	inactive
CN1C2CCC1CC(NC(=O)c1ccc([N+](=O)[O-])cc1)C2 (stereo unspecified)	inactive
CCC(Oc1ccccc1C)C(=O)Nc1ccc(S(=O)(=O)Nc2cc(C)on2)cc1 (stereo unspecified)	inactive
